Bioassay records as filed in PubChem.
Insulin prom inh: inhibitors of insulin promoter-driven GFP, primary screen, imaging, TRM-6 cells (human fetal islet line), eGFP reporter, cell count; inhibition, % at 2 µM; 0.9% of 130,000 active; reporter expression induced with tamoxifen;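 active = inhibition above the mean plus 3 SD, with well images judged a real hit on visual review, cut at about 60% in these data, passing the limit was not always enough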
Yeast growth inh: growth inhibitors of yeast BB579 in restrictive medium, primary screen, yeast lifespan-shortening project, S. cerevisiae | OD615, 48 h | inhibition, % at 10 µM | 0.51% of 140,000 active | AID 804, 2007;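 active = inhibition above a set limit, 3 SD over the mean compound inhibition, cut at about 44% in these data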
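Detection: OD615 turbidity measurement; Material: Saccharomyces cerevisiae DeaD strain BB579, replicative lifespan model yeast; Timing: 48 h exposure, 30 °C; Doses: single 10 µM dose; Medium: CSMM-D restrictive synthetic medium containing dextrose (glucose); Controls: amphotericin B at 10 µg/mL as positive control.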
RAM network inh: inhibitors of the yeast RAM network, primary screen, dse1pr::URA3 reporter, 5-FOA selection | S. cerevisiae dse1pr::URA3 reporter, 5-FOA growth OD615, 2 d; analog-sensitive cbk1-as2 kinase mutant strain | inhibition, % at 50 µM | 1.8% of 190,000 active | AID 868, 2007;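 active = inhibition above a set limit, 3 SD over mean compound inhibition, cut at about 8.4% in these data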;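 also: 0% = DMSO-only wells with no growth and 100% = 10 µM 1-NA-PP1 full growth; inhibition rescues growth on 5-FOA so higher OD means more RAM inhibition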
Yeast lifespan up: compounds extending yeast replicative lifespan, primary screen, S. cerevisiae, OD615. AID 775, 2007. 0.68% of 130,000 active. inhibition of the nicotinamide effect, % at 10 µM. S. cerevisiae growth with nicotinamide; deaD strain in restrictive glucose medium;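 active = inhibition above a set limit, placed 3 SD over the median of all compounds, cut at about 26% in these data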;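 also: 0% = nicotinamide-treated wells and 100% = cells grown without nicotinamide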
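Material: Modified budding yeast, DeaD strain | Medium: Restrictive glucose medium | Probe or stimulus: 1.5 mM nicotinamide | Dosing: Single dose 10 µM compound, 0.25% DMSO | Times: 48 h at 30 °C | Technique: OD615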
Insulin prom up: insulin promoter activators in MIN6 cells, imaging, high-content screening, mouse beta cells; z-score at 5 µM; 0.3% of 190,000 active; AID 1625, 2009; MIN6 insulin promoter-GFP reporter; stronger effect = higher value;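 active = z-score above 3 at 5 µM with at least 500 cells counted in the well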
An asterisk follows results filed as active; i = inactive; ? = inconclusive; / = no result given. The list is not random: actives were taken first. Their share in the collection is about 3.1%.

SMILES | Insulin prom inh | Yeast growth inh | RAM network inh | Yeast lifespan up | Insulin prom up
Cc1ccc(-c2csc3ncnc(NS(=O)(=O)c4ccc(Cl)cc4)c23)cc1 | / | -32 | 9.2* | 6 | -0.21
CC1CCC2C(=O)N(c3cccc(OS(=O)(=O)c4ccccc4)c3)C(=O)C2C1 (configuration not stated) | / | -7 | 9.4* | 0 | 0.41
CSc1sc(C(=O)Nc2ccc(F)cc2F)c2c1C=CCC2 | / | / | / | / | -0.25
O=C(O/N=C\c1ccc(N2CCCCC2)c([N+](=O)[O-])c1)c1c(F)cccc1F | 11 | -37 | 6 | -6 | /
CCN1CCCCC(=N/O)/C(=N/O)CCCC1 | / | / | / | / | 0.86
COc1ccc(-c2nc(=S)c3ccc4ccccc4c3[nH]2)cc1 | / | / | 4 | / | 0.49
CCn1c(NC(=O)c2ccco2)c(-c2ccccc2Cl)c(=O)c2ccccc21 | 90* | -38 | 0 | -9 | -0.07
Cc1ccn(CCC(=O)N2CCCC(CCC(=O)N3CCN(c4ccccn4)CC3)C2)n1 (configuration not stated) | / | / | -1 | / | 1.7
O=S(=O)(CCc1ccncc1)C1Cc2cccc3cccc1c23 (configuration not stated) | / | / | / | / | 0.76
O=C(Cc1ccccc1)Nc1cccc(C(=O)O)c1O | / | / | 1 | / | 0.15
COc1ccc(CC(=O)Nc2ccccc2C(=O)N2CCOCC2)cc1 | -27 | -6 | 1 | 1 | /
Oc1c(Cl)cc(Cl)c2c1NCCC2 | 18 | 99* | -1 | -26 | 0.94
CCn1c(=O)c2c(O)cc(=O)oc2c2ccccc21 | -24 | -2 | 4 | 42* | /
COc1cccc(COC(=O)c2nn(-c3ccccc3)nc2N)c1 | 47 | / | 9.7* | / | -0.37
COc1ccc(C2C(Oc3ccccc3C)C(=O)N2Cc2ccc(F)cc2)cc1OC (configuration not stated) | -43 | -46 | 8.9* | 4 | -5.2
C=CCNC1=C(Cl)C(=O)c2ccccc2C1=O | 24 | 60* | 2 | -7 | -0.67
O=C(Nc1nnc(-c2ccccc2)o1)Nc1ccccc1Cl | 14 | -18 | 1 | -8 | 3.8*
Cn1c(NCCCO)nc2c1c(=O)n(Cc1ccccc1F)c(=O)n2C | -147 | -9 | -1 | -10 | 0.38
CSC1=N/C(=C\c2c(F)cccc2Cl)C(=O)S1 | 42 | -20 | 3 | 31* | 0.49
O=C(Oc1cccccc1=O)c1ccccc1 | / | / | -1 | / | 0.4
Cc1nc2ccc(NC(=O)c3cc([N+](=O)[O-])cc([N+](=O)[O-])c3Cl)cc2s1 | / | 89* | 1 | -11 | 1.4
CC(=O)Nc1ccc(/C(C)=N/NC(=O)c2ccccc2Cl)cc1 | 6 | 1 | 1 | -5 | 0.25
COCC(C)n1c(C)cc(C(=O)COC(=O)c2oc3ccccc3c2C)c1C (configuration not stated) | 33 | 10 | 3 | -4 | -1.4
O=CN/N=C/c1c(O)ccc2ccccc12 | / | / | / | / | 0.07
CCS(=O)(=O)N1CCC(c2nc(-c3ccc(C(F)(F)F)cc3)no2)CC1 | -82 | -18 | 2 | -7 | 0.11
SMILES | Insulin prom inh | Yeast growth inh | RAM network inh | Yeast lifespan up | Insulin prom up
COC(=O)c1ccc(CSc2cc(C)c3cc(C)cc(C)c3n2)o1 | / | / | 8 | / | 2.2
O=C(N/N=C/c1cccc(F)c1)c1c(O)c2ccccc2[nH]c1=O | / | -34 | 1 | 52* | -0.17
COc1cc(S(=O)(=O)NCc2ccccn2)c(OC)cc1Cl | 6 | -17 | 0 | / | 0.55
COC(=O)NCC12CC3CC(C1)CC(CNC(=O)OC)(C3)C2 | -9 | -38 | 1 | 37* | 0.12
CC(C)NS(=O)(=O)c1ccc(CCC(=O)Nc2cc(Cl)ccc2Oc2ccccc2)cc1 | 10 | -10 | 8.8* | -8 | -2.2
COc1cc(SC)ccc1C(=O)Nc1ncc(Cl)cc1Cl | -42 | / | 3 | / | -0.62
Cc1ccc2nc(NC(=O)C3CCN(S(=O)(=O)c4cnc[nH]4)CC3)sc2c1 | -83 | -50 | 11* | 6 | -0.17
CCOC(=O)c1c(-c2ccc(C)o2)csc1NC(=O)CSc1nnc(C)s1 | / | -89 | 11* | -5 | -0.63
Cc1ccc2c(c1)c1c3n2CCCNC3CCC1 (configuration not stated) | / | -1 | 2 | 5 | ?
Cn1c(=O)c2c(nc(SCc3nn[nH]n3)n2Cc2ccccc2F)n(C)c1=O | 50 | -21 | 10* | -6 | /
O=C(O)c1ccc(N2C(=O)CC(N3CCC(c4nc5ccccc5[nH]4)CC3)C2=O)cc1 (configuration not stated) | / | / | 0 | / | 0.84
NS(=O)(=O)c1ccc(NC(=O)CSc2nnc(COc3ccccc3Cl)n2C2CC2)cc1 | 65 | -46 | 9.5* | -5 | /
CC(OC(=O)c1cccn1C)C(=O)Nc1ccc2c(c1)OCO2 (configuration not stated) | / | / | 0 | / | 0.24
CCCc1nc2ccc(NC(=O)NCCC(=O)OCC)cc2c(=O)n1Cc1cccc(Cl)c1 | / | -43 | 10* | -6 | -0.63
COc1ccc(OC)c(-c2cc(C(=O)N3CCCc4ccccc43)no2)c1 | -20 | -41 | 9.3* | -2 | -1.4
COc1cc(/C=C(/C#N)C(=O)Nc2ccc(Cl)cc2)ccc1Oc1nc(Cl)ncc1F | / | / | / | / | -0.11
CCN=C1S/C(=C\c2ccc(O)c(OCC)c2)C(=O)N1CC | 25 | -62 | 2 | -1 | -2.9
Cc1ccccc1-n1c(SCC(=O)N/N=C/c2sccc2C)nc2ccccc2c1=O | 28 | -27 | 4 | 1 | -0.33
Cn1cnc(S(=O)(=O)Nc2cc(C(F)(F)F)ccc2N2CCOCC2)c1 | / | / | / | / | 0.05
O=C1c2ccccc2-c2nc3ccccc3nc21 | 12 | 85* | 0 | -15 | 0.36
CCS(=O)(=O)Nc1ccc(-c2nnc(SCC(=O)c3cccc(OC)c3)o2)cc1 | 28 | -43 | 8 | -11 | -0.4
O=C(NC(=S)N1CCN(Cc2ccc3c(c2)OCO3)CC1)c1ccc(Cl)cc1 | / | -42 | -1 | 2 | 0.06
Cc1cccc(C)c1N/C=C/c1onc(C)c1[N+](=O)[O-] | 4 | -20 | 4 | -7 | 0.5
Cc1ccc(S(=O)(=O)N2CCCCC2)cc1NC(=O)COC(=O)Cc1cccc(C(F)(F)F)c1 | 23 | -47 | 9.2* | 8 | 0.4
